Test results from PMC9060905 (RSC Advances, 2019).
Read-outs that look alike come from different tables or passages of the source. Ends that are not written are not given here.

How the values were obtained:
[1] = test system: ET-1 in vascular endothelial cells; details: cited from earlier work
ACE = details: cited from earlier work
[2] = cited from earlier work
ACE (from rabbit lung) = target: T1, ACE (from rabbit lung) (Oryctolagus cuniculus, UniProt P12822); assay: ACE-inhibitory activity; format: biochemical
T1 sequence (P12822 34-1310): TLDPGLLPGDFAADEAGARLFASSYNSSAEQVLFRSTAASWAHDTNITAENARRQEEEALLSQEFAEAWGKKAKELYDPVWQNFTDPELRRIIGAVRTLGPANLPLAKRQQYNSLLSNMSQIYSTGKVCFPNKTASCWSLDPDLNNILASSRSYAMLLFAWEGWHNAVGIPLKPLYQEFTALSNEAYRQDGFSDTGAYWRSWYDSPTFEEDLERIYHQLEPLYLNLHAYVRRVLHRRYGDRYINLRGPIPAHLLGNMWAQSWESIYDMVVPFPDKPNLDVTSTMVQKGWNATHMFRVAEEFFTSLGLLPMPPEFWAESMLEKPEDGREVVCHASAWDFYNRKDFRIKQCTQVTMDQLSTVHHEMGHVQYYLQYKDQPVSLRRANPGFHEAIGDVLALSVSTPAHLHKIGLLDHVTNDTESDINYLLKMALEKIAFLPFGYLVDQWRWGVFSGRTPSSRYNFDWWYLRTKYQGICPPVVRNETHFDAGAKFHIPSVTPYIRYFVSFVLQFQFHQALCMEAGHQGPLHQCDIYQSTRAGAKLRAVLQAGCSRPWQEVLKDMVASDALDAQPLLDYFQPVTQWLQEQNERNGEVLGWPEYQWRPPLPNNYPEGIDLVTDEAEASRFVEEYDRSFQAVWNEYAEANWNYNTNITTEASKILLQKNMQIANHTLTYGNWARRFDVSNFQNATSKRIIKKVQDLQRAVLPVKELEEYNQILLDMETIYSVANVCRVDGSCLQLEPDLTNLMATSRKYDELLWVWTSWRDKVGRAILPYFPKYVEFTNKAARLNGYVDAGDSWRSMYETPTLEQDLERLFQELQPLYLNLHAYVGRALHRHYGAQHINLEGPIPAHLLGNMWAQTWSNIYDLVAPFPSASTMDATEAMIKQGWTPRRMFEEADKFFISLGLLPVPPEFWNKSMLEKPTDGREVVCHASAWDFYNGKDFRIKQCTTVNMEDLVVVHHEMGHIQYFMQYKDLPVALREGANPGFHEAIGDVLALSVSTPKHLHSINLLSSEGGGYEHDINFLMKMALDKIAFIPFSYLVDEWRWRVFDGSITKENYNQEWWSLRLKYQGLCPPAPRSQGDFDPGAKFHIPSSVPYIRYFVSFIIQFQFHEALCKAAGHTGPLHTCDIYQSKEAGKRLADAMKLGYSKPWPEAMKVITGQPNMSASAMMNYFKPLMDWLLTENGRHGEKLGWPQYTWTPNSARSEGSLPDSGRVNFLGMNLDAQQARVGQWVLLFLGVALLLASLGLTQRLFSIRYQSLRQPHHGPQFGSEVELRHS
In short: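 Rabbit-lung ACE with HHL substrate. Hippuric acid is extracted into ethyl acetate (vortex 5 s, 14100g for 5 min). The upper organic phase is dried in a vacuum oven at 80 °C for 1 h, redissolved in distilled water, and read at 228 nm. Experiments repeated at least three times; mean values used.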

Row | Substance | Effect on ET-1 expression in vascular endothelial cells [1] | ACE inhibition pattern (ACE) | other results
1 | Val-Ile-Glu-Pro-Arg | inhibiting the expression of ET-1 | – | –
2 | SAAVGSP | – | mixed-mode inhibition patterns | –
3 | Val-Val-Leu-Tyr-Lys [VVLYK] | inhibiting the expression of ET-1 | mixed-mode inhibition patterns | –
4 | EVSQGRP | – | mixed-mode inhibition patterns | –
5 | Val-Phe-Tyr | inhibiting the expression of ET-1 | – | –
6 | Leu-Ala-Arg-Leu | – | – | Fe2+ chelating ability ([2]; at 0.1 mg mL^-1, tilapia gelatin peptide): 46.53%
7 | KAQYPYV [KAQYPYV, Lys-Ala-Gln-Tyr-Pro-Tyr-Val] | – | – | IC50 (ACE (from rabbit lung)): 37.1 µM
8 | YYIVS | – | – | Fe2+ chelating ability ([2]; at 3 mg mL^-1, sweet potato protein peptide): 59.74%
